Screens as filed in PubChem BioAssay.
A selection: hits, their analogues and other compounds. The true share with any hit is near 2.2%.
PPC-1+TRAIL kill: PPC-1 cancer cell killing with TRAIL present. 220,000 compounds, 0.41% hits. PPC-1 cells + TRAIL, ATPLite viability luminescence. cell killing (% activity), % at 4 µM or 5 µM;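 active means cell killing above 50% in the first pass at 4 µM, then a duplicate retest at 5 µM averaging 50% or more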;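 further: plate controls were cells with TRAIL plus DMSO for no effect and medium-only wells lacking cells for full effect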
APP 5'UTR act: APP 5'UTR luciferase reporter activation. SH-SY5Y APP 5'UTR luciferase reporter, luminescence; zero percent = DMSO vehicle wells. AID 1276. activation, % at 2 µM. 190,000 compounds, 1% hits;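 active means activation above a set limit, based on mean plus 3 SD of controls, cut at about 140% in these data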
FLuc inh counter: inhibits firefly luciferase, flagging false hits in luciferase inhibition screens; P08659; ATPLite firefly luciferase biochemical luminescence, 10 min; inhibition, % at 10 µM; 200,000 compounds, 1.5% hits;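 active means inhibition above about 50% when tested at 10 µM, limit read from the data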
Target sequence (P08659 whole entry, looked up): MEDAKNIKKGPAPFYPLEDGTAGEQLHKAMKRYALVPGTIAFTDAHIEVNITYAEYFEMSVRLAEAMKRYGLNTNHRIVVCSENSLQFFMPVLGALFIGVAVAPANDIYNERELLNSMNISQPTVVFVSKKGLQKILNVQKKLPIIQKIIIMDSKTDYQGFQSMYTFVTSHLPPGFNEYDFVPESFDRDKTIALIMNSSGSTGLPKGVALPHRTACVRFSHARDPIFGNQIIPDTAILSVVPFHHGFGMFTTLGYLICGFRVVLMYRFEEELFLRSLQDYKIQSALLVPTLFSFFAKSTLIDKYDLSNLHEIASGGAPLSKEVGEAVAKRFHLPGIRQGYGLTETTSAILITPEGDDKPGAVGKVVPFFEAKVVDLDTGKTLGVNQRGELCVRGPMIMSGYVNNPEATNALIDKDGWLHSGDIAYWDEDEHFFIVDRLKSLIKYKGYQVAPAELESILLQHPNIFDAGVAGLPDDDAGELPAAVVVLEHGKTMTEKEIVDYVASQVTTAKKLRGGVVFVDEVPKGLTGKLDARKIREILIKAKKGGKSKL
NF-kB expr up: raises NF-kB expression in human neuronal cells; fold change at 12.5 µM; 190,000 compounds, 1.6% hits; NF-kB reporter expression; active compounds read high; AID 1239; in the data active means fold change above about 3.3
C8 TRAIL sens: caspase-8 TRAIL sensitization; NB7+C8 cells + TRAIL, ATPlite viability luminescence; inhibition (viability loss, TRAIL sensitization), % at 10 µM; 360,000 compounds, 1% hits; AID 624354;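 active means compounds causing at least 50% loss of cell viability in the single-dose screen, relative to plate controls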
FLuc stim CS: affects firefly luciferase, flagging false hits in luciferase stimulation screens; P08659; activation factor at 10 µM; AID 1027; 200,000 tested, under 10 active; ATPlite luciferase biochemical, luminescence, 10 min; 0 = ATP-free wells, 1 = DMSO control;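 active means luciferase activation factor, scaled between plate controls, of at least 2 with compound at 10 µM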
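Material: luciferase plus luciferin reagent, cell-free. Medium: PBS buffer for ATP. Also added: ATP substrate, dispensed from a 10.24 µM working solution in PBS. Doses: test compounds dosed from 2 mM stocks in 100% DMSO. Incubation: 10 min post-reagent at room temperature. Technique: light output (luminescence). Read-out basis: luminescence gain marking luciferase activators.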
* = called active by the depositor.

What do the screens show for `CCOC(=O)c1sc(NC(=O)Nc2ccccc2F)nc1C`?
PPC-1+TRAIL kill: 54*; APP 5'UTR act: 162*; FLuc inh counter: 84*; NF-kB expr up: 1.2; C8 TRAIL sens: 77*; FLuc stim CS: 0.2

What do the screens show for `Cc1ccc(-c2nsc3c(N4CCC(C(N)=O)CC4)ncnc23)cc1`?
PPC-1+TRAIL kill: 20; APP 5'UTR act: 142*; FLuc inh counter: 20; NF-kB expr up: 1.7; C8 TRAIL sens: 23; FLuc stim CS: 0.8

How did CCOc1ccccc1C(=O)Nc1cccc(-c2ccc(N3CCOCC3)nn2)c1 do in these assays?
C8 TRAIL sens: 48

How did CCC(CC)c1nnc(NC(=O)c2cc(-c3ccccc3)nc3ccccc23)s1 do in these assays?
PPC-1+TRAIL kill: -12; APP 5'UTR act: 2; FLuc inh counter: -6; NF-kB expr up: 1.3; C8 TRAIL sens: -15; FLuc stim CS: 1.1

How did Cc1ccc(C2=NN=C(NC(=O)C(F)(F)F)SC2)cc1 do in these assays?
PPC-1+TRAIL kill: 20; APP 5'UTR act: 48; FLuc inh counter: 34; NF-kB expr up: 4.3*; C8 TRAIL sens: 8; FLuc stim CS: 0.7

Results for O=C1/C(=C/c2cccc([N+](=O)[O-])c2)CCc2ccccc21 ?
PPC-1+TRAIL kill: 23; APP 5'UTR act: 8; FLuc inh counter: 19; NF-kB expr up: 1.4; C8 TRAIL sens: 12; FLuc stim CS: 0.8

How did N=c1c2c(n(Cc3ccc(Cl)c(Cl)c3)c3c1CCC3)CCCC2 do in these assays?
PPC-1+TRAIL kill: 42; APP 5'UTR act: -12; FLuc inh counter: -4; NF-kB expr up: 0.9; C8 TRAIL sens: 65*; FLuc stim CS: 1

Results for COc1ccc(N=C(C)C2=C(O)c3ccccc3C2=O)cc1 ?
PPC-1+TRAIL kill: 63*; APP 5'UTR act: 206*; FLuc inh counter: 81*; NF-kB expr up: 5.4*; C8 TRAIL sens: 70*; FLuc stim CS: 0.2

How did CC(C)[C@@H]1Cc2[nH]c(=O)[nH]c(=O)c2[C@H](C)O1 do in these assays?
C8 TRAIL sens: -4

How did C/C(=N\NC(=O)COc1ccc(C(C)(C)C)cc1)c1ccc(-n2ccnc2)cc1 do in these assays?
PPC-1+TRAIL kill: 6; APP 5'UTR act: 33; FLuc inh counter: 80*; NF-kB expr up: 1.8; C8 TRAIL sens: 59*; FLuc stim CS: 0.2

How did COc1ccc2cc3cc(C(=O)N4CCCCCC4)oc3nc2c1 do in these assays?
C8 TRAIL sens: 50*

What do the screens show for `CC(=O)CC1c2ccccc2C=C(c2ccsc2)N1c1ccc(-c2cccs2)cc1` (centres undefined)?
C8 TRAIL sens: 17

Results for O=C(N/N=C/C(Cl)=C\c1ccccc1)c1cnccn1 ?
PPC-1+TRAIL kill: 15; APP 5'UTR act: -3; FLuc inh counter: 46; NF-kB expr up: 1.2; C8 TRAIL sens: 24; FLuc stim CS: 0.5

How did COc1ccccc1NC(=O)Nc1ccc2c(c1)nnn2C do in these assays?
PPC-1+TRAIL kill: 40; APP 5'UTR act: 29; FLuc inh counter: 34; NF-kB expr up: 1.6; C8 TRAIL sens: 54*; FLuc stim CS: 0.7

Results for CCCCNC(=O)C(NC(=O)c1cccnc1OC)C(=O)c1ccccc1 (centres undefined) ?
C8 TRAIL sens: 5

How did c1ccc(C2=Nc3ccccc3OC2)cc1 do in these assays?
PPC-1+TRAIL kill: -4; APP 5'UTR act: 13; FLuc inh counter: 33; NF-kB expr up: 4.8*; C8 TRAIL sens: -9; FLuc stim CS: 0.7

Results for CCCNC(=O)C1(C)CCN(C(=O)c2ccc3snnc3c2)C1 (centres undefined) ?
C8 TRAIL sens: 9

What do the screens show for `Cc1csc(NC(=O)/C=C/c2ccc3c(c2)OCO3)n1`?
PPC-1+TRAIL kill: 57*; APP 5'UTR act: 110; FLuc inh counter: 77*; NF-kB expr up: 1.3; C8 TRAIL sens: 71*; FLuc stim CS: 0.2

How did COc1cccc(-n2c(SCC(=O)N3CCc4ccccc43)nnc2-c2c[nH]c3ccccc23)c1 do in these assays?
PPC-1+TRAIL kill: 6; APP 5'UTR act: -14; FLuc inh counter: -3; NF-kB expr up: 1.1; C8 TRAIL sens: 59*; FLuc stim CS: 1

What do the screens show for `CC(=O)Nc1ccc(-c2csc(Nc3cc(C)ccn3)n2)cc1`?
PPC-1+TRAIL kill: 12; APP 5'UTR act: 41; FLuc inh counter: 3; NF-kB expr up: 1.1; C8 TRAIL sens: 17; FLuc stim CS: 1

How did Cc1cc(-c2ccc(F)cc2)n2ncc(-c3ccccc3)c2n1 do in these assays?
C8 TRAIL sens: 64*

Results for S=C(NCCCCN(Cc1ccc(Cl)cc1)c1ccc(Br)cn1)NCCCc1cnc[nH]1 ?
C8 TRAIL sens: 21

What do the screens show for `COc1cc(/C=N/N(C)c2ccccc2)ccc1O`?
PPC-1+TRAIL kill: -4; APP 5'UTR act: 179*; FLuc inh counter: 37; NF-kB expr up: 10*; C8 TRAIL sens: 11; FLuc stim CS: 0.6

What do the screens show for `CNC(=S)N/N=C/c1cccc(OCc2ccccc2F)c1`?
PPC-1+TRAIL kill: 45; APP 5'UTR act: 34; FLuc inh counter: 52*; NF-kB expr up: 1.6; C8 TRAIL sens: 7; FLuc stim CS: 0.5

What do the screens show for `CCCCCCCCN1CC(Cc2cc3ccccc3c3ccccc23)N(c2ccccc2)c2ccccc2C1=O` (centres undefined)?
C8 TRAIL sens: 1

How did CCc1nc2c(OCc3ccc(C(F)(F)F)cc3)cccn2c1N(C)C(=O)c1ccncc1 do in these assays?
C8 TRAIL sens: -4

What do the screens show for `Cc1cc(-c2n[nH]c(=S)o2)c(C)n1-c1ccccc1`?
PPC-1+TRAIL kill: -17; APP 5'UTR act: 45; FLuc inh counter: 67*; NF-kB expr up: 1.3; FLuc stim CS: 0.3

How did CCCc1cc(=O)n2[nH]c(-c3ccc(Cl)cc3)cc2n1 do in these assays?
C8 TRAIL sens: 0

What do the screens show for `O=C(CSc1nnc(NC(=O)c2ccco2)s1)Nc1ccccc1F`?
PPC-1+TRAIL kill: -6; APP 5'UTR act: -23; FLuc inh counter: 30; NF-kB expr up: 1.2; C8 TRAIL sens: 4; FLuc stim CS: 0.7

What do the screens show for `CS(=O)(=O)c1ncc(Cl)c(C(=O)Nc2ccc(N3CCOCC3)cc2)n1`?
PPC-1+TRAIL kill: 8; APP 5'UTR act: -44; FLuc inh counter: 9; NF-kB expr up: 1.5; C8 TRAIL sens: 73*; FLuc stim CS: 0.9

What do the screens show for `Cc1cc(C)c(C#N)c(SCc2cn3ccccc3n2)n1`?
PPC-1+TRAIL kill: 68*; APP 5'UTR act: -1; FLuc inh counter: 4; NF-kB expr up: 0.47; C8 TRAIL sens: 1; FLuc stim CS: 1

How did COC(=O)[C@]12CCCCC=C1N(Cc1ccc(Cl)cc1Cl)C(=O)[C@H](CC(=O)N1CCC(c3ccccc3)CC1)C2 do in these assays?
C8 TRAIL sens: 6

How did Cn1c(N)c(C(=O)COC(=O)c2ccccc2C(=O)c2ccc(Cl)c([N+](=O)[O-])c2)c(=O)n(C)c1=O do in these assays?
C8 TRAIL sens: 92*

What do the screens show for `CN(C)CCCN1C(=O)c2cccc3c([N+](=O)[O-])ccc(c23)C1=O`?
PPC-1+TRAIL kill: 29; APP 5'UTR act: -80; FLuc inh counter: -1; NF-kB expr up: 4.3*; C8 TRAIL sens: 20; FLuc stim CS: 1

Results for O=C(c1cccs1)N1C[C@@H](O)[C@H](n2cc(-c3ccc(F)cc3)nn2)C[C@@H]1c1ccccc1 ?
C8 TRAIL sens: 21

How did O=c1c2oc3ccccc3c2ncn1Cc1ccccc1Cl do in these assays?
PPC-1+TRAIL kill: 16; APP 5'UTR act: 0; FLuc inh counter: -2; NF-kB expr up: 2.5; C8 TRAIL sens: 6; FLuc stim CS: 1
